Source: PubChem (Broad Institute)
Rows were chosen to be rich in hits. Some 1.4% of all compounds tested hit in one or more screens of this group.
GSIS activator = GLuc luminescence reporter in INS-1E cells, primary screen for activators of glucose-dependent secretion of insulin; INS-1E GLuc reporter insulin secretion, 2-3 h; activation, % at 16.6 µM; hit rate 0.61% among 370,000;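 active means lowest replicate activation of at least 40%, so every replicate reaches that level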
FN deposit inh = inhibitors of fibronectin matrix deposition, primary screen, AH1F cells, Alexa488-fibronectin fluorescence, plate reader | hit rate 0.086% among 350,000 | inhibition, % at 12.6 µM | AH1F fibroblasts, overnight | AID 743247, 2014;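 active means mean inhibition across replicates of 30% or more, regardless of how many single replicates reach that level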
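Measured by – fluorescence 485/525 nm · System – AH1F fibroblast monolayer, labelled fibronectin deposition · Amount – 10000 cells per well · Buffer or medium – serum-reduced DMEM (2% serum) · Doses – single dose, pinned · Also added – fluorescent fibronectin at 24 nM final · Schedule – 1 h cell attachment, overnight exposure to compound and label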
HIV Env fusion = inhibitors of HIV-1 Env-driven cell-cell fusion, primary screen, HeLa-JRFL effector, CEM21 target cells, luciferase | inhibition, % at 12.3 µM | hit rate 1.1% among 360,000 | AID 651610, 2012;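 active means mean replicate inhibition score of at least 50 and every replicate individually at or above 50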
PDI turbidity = inhibitors of human PDI, primary screen, biochemical, turbidity, single point, plate reader | hit rate 0.052% among 350,000 | Protein disulfide-isomerase (Homo sapiens), P07237 | PDI insulin aggregation turbidity, A650, 90 min | inhibition, % at 10 µM;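 active means mean inhibition across replicates of 30% or more, whatever share of single replicates reach that level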
ERp5 block = inhibitors of ERp5-driven insulin aggregation, primary screen, biochemical, turbidity, absorbance 650 nm, single point. 90 min. hit rate 0.05% among 350,000. inhibition, % at 9.99 µM;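 active means mean replicate inhibition above about 25%, with every replicate also reaching it, limit read from the data, passing the limit was not always enough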
Target sequence (Q15084 whole entry, looked up): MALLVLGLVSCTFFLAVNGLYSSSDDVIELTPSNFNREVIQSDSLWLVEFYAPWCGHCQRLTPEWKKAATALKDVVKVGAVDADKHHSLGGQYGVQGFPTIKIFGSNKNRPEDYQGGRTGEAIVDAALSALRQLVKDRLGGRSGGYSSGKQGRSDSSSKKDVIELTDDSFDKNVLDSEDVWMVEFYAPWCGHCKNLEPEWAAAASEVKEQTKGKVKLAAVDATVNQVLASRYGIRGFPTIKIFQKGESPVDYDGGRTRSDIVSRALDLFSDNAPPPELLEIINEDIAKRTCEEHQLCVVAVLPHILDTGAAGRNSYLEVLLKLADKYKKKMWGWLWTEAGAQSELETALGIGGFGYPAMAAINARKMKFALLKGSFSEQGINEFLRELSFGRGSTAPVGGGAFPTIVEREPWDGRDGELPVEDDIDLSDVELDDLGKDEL
Of the large screens only hits and unclear results are named; the others gave an inactive call; [ ] = dose if it differs, or a comment.

CCOC(=O)Cn1nnnc1CN(Cc1cccs1)Cc1cc2cc(C)ccc2[nH]c1=O	none (no result: ERp5 block)
Cc1ccc(Cn2ccsc2=NC(=O)CCl)cc1	GSIS activator 63, HIV Env fusion inconclusive
COc1ccc2c3c(n(C)c2c1)[C@@H](CO)N(Cc1ccc2c(c1)OCO2)CC31CN(C(=O)c2ccc3c(c2)OCO3)C1	none (no result: FN deposit inh, PDI turbidity)
COc1ccc(S(=O)(=O)N(C)C[C@H]2Oc3c(NC(=O)Nc4ccc(F)cc4)cccc3C(=O)N([C@@H](C)CO)C[C@@H]2C)cc1	none (no result: FN deposit inh, PDI turbidity)
CCOc1ccc(Nc2oc(-c3cccc(Cl)c3)nc2C#N)cc1	GSIS activator 106 (no result: ERp5 block)
NCCc1c(-c2ccccc2)n(-c2ccccc2)c2ccccc12	FN deposit inh 44
F[B-](F)(F)COCc1ccccc1C#Cc1ccccc1	GSIS activator 97.6 (no result: PDI turbidity)
COc1cc(C(=O)N2CCN(c3ncnc4sc(C)c(C)c34)CC2)cc(OC)c1OC	HIV Env fusion 81.7 (no result: GSIS activator, ERp5 block)
CCNC(=O)C[C@H]1CC[C@@H](NS(=O)(=O)c2ccc(C)cc2)[C@@H](CO)O1	none (no result: FN deposit inh, PDI turbidity)
CCOc1ccc(/C=C2/Sc3ccc(C(=O)NCC4CCCO4)cc3N(C)C2=O)cc1OC (stereo not given)	GSIS activator 40.3
Cn1cnc([N+](=O)[O-])c1S(=O)(=O)c1ccc(Cl)cc1	GSIS activator 82
CC1CC(C)CN(S(=O)(=O)c2ccc(Oc3ccc([N+](=O)[O-])cc3)cc2)C1 (stereo not given)	HIV Env fusion 56.3 (no result: ERp5 block)
Cc1ccsc1/C=C1\SC(=S)N(CC2CCCO2)C1=O (stereo not given)	none
O=C(N[C@H](c1cccc(Br)c1)[C@@H]1CCCC=C1c1ccccc1)C(F)(F)F	HIV Env fusion 67 (no result: GSIS activator, PDI turbidity)
COc1ccc2c3c(n(C)c2c1)[C@H](CO)N(C(=O)NC1CCCCC1)CC31CN(C)C1	none (no result: FN deposit inh, HIV Env fusion, PDI turbidity, ERp5 block)
Cc1cc(C)c2oc(C(=O)NC3CCS(=O)(=O)C3)cc(=O)c2c1 (stereo not given)	none
Cc1noc(C)c1S(=O)(=O)N(C)C[C@@H]1Oc2ccc(NS(C)(=O)=O)cc2CC(=O)N([C@H](C)CO)C[C@@H]1C	none (no result: FN deposit inh, PDI turbidity)
C[C@H]1CCCCO[C@@H](CN(C)Cc2ccncc2)[C@@H](C)CN([C@@H](C)CO)C(=O)c2cc(NC(=O)Nc3cccc4ccccc34)ccc2O1	HIV Env fusion 69.9[16.7 µM] (no result: FN deposit inh, PDI turbidity)
COC(=O)c1ccc(NC(=O)c2nc(S(=O)(=O)Cc3cccc(C)c3)ncc2Cl)cc1	FN deposit inh 53.0
O=C(NC(=S)Nc1ccccc1N1CCN(C(=O)c2ccccc2)CC1)c1ccccc1F	HIV Env fusion 58 (no result: FN deposit inh)
O=C1CC(=O)Nc2cc(S(=O)(=O)NCc3cccs3)ccc2N1	GSIS activator 41.4
CC(C)n1cc(/C(N)=N/O)c(=O)n(Cc2ccccc2)c1=O	GSIS activator 61
CC(C)NC(=O)Nc1cccc2c1O[C@H](CN(C)Cc1ccc(-c3ccccc3)cc1)[C@H](C)CN([C@H](C)CO)C2=O	none (no result: FN deposit inh, PDI turbidity)
C[C@@H]1CN([C@H](C)CO)C(=O)c2cc(NC(=O)Cc3ccccc3)ccc2O[C@H]1CN(C)C(=O)Nc1ccc(F)cc1	none (no result: FN deposit inh, HIV Env fusion, PDI turbidity)
COCCn1c(=O)[nH]c2cc(C(=O)Nc3ccc(OC)c(Cl)c3)ccc2c1=O	none (no result: GSIS activator, FN deposit inh, HIV Env fusion, ERp5 block)
CCCNC(=O)c1nnsc1S(=O)c1ccc(Cl)cc1 (stereo not given)	GSIS activator 115 (no result: FN deposit inh)
CCCC(=O)Nc1ccc2c(c1)OC[C@@H](C)N(Cc1cc(-c3ccccc3)on1)C[C@@H](C)[C@H](OC)CN(C)C2=O	none (no result: PDI turbidity)
CCOC(=O)N(C)C[C@H]1OCc2ccccc2-c2ccccc2C(=O)N([C@H](C)CO)C[C@H]1C	none (no result: HIV Env fusion, PDI turbidity, ERp5 block)
COc1ccc(-c2ccc(C#N)c(SCC(=O)NCc3ccco3)n2)cc1OC	GSIS activator 50.6
O=C(CCC1CCCCC1)NCCN1C2=NC[C@H](Cc3ccc(O)cc3)N2C[C@H]1Cc1ccc(O)cc1	PDI turbidity 33.6 (no result: GSIS activator)
COc1ccc(N=c2scc(-c3ccc(OC)cc3)n2CCO)cc1	HIV Env fusion 71.3 (no result: GSIS activator, ERp5 block)
COc1ccc(NC(=O)N(C)C[C@H]2Oc3ccc(NC(=O)C4CCCCC4)cc3CC(=O)N([C@H](C)CO)C[C@H]2C)cc1	none (no result: PDI turbidity)
CC(C)C[C@@H](C(=O)O)N(Cc1cccc(CN([C@@H](CC(C)C)C(=O)O)S(C)(=O)=O)c1)S(C)(=O)=O	HIV Env fusion 60.8
